CR mimetic SO: lowers age-related superoxide in aged yeast cells | S. cerevisiae aged cells, superoxide DHE fluorescence; stronger effect = lower value | superoxide response (% of plate mean), % at 10 µM | 330,000 tested, 0.18% active;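 active means superoxide response under a set limit, about three screen SD below normal, cut at about 65% in these data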;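 further: yeast aged for seven days with compound at 30 °C before DHE staining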
Ecoli rRNA inh: inhibits bacterial ribosomal RNA function over humanized ribosomes; AID 720706; E. coli WT GFP vs humanized-ribosome RFP mutants, fluorescence, 24 h; stronger effect = lower value; DMSO median 0, no signal -100; 350,000 tested, 1.6% active; GFP signal change (wild-type ribosome), % (test concentration not listed);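 active means significant combined selectivity score with lowered wild-type GFP, culture density cut under 30%, mutant RFP and density less affected; inactive means any of these conditions unmet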
SUMO Mot1 rescue: blocks SUMOylation pathway, rescuing yeast Mot1-301 growth. S. cerevisiae Mot1-301 growth rescue, ATP luminescence, 38.5C; percent above DMSO median, 100 means doubled. growth rescue, % at 18.8 µM. 320,000 tested, 1% active. AID 2716;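 active means every valid replicate shows activation above 250% relative to neutral control wells; inactive means the rest, any valid replicate at or below 250%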
PglD inh: blocks C. jejuni PglD acetyltransferase activity; purified PglD enzyme, DTNB colorimetric CoA detection; inhibition, % at 12.5 µM; 360,000 tested, 0.098% active; AID 602405; in the data active means inhibition above about 16%, passing the limit was not always enough
Cneo AK release: causes C. neoformans cell lysis; lysis activity, % at 15 µM; adenylate kinase release luminescence, 4 h; normalised: neutral wells 0, clomiphene wells 100; 360,000 tested, 0.2% active;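 active means mean lysis activity across replicates of at least 80%, whatever share of replicates individually reach that level; inactive means mean lysis activity below 80%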
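Assay system: log-phase C. neoformans yeast / Quantity: yeast cell density of 5 × 10^6 cells/mL / Medium: fresh YPD growth medium / Compound: single dose / Timing: static 4 h at 37 °C with compound, 1 h detection / Measured by: adenylate kinase release luminescence / Read-out: lysis from increased AK signal / Benchmarks: Clomiphene as positive lysis control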
Hits are given with their value; . = inactive; / = not tested or not shown; + = active, no number. Only some compounds are listed: those with a hit (about 2.2% of all), similar ones and a draw of the others.

SMILES	CR mimetic SO	Ecoli rRNA inh	SUMO Mot1 rescue	PglD inh	Cneo AK release
O=C(CN1C(=O)/C(=C/c2ccc(F)cc2)SC1=S)N1CCN(CCc2ccccn2)CC1	.	-29.6	.	.	.
C[C@@H]1CN([C@@H](C)CO)C(=O)c2cc(NC(=O)c3ccccc3)ccc2O[C@@H](C)CCCCO[C@H]1CN(C)S(=O)(=O)c1cn(C)cn1	/	.	/	/	/
CCC(=O)Nc1ccc2c(c1)OC[C@@H](C)N(C(=O)CC1CC1)C[C@@H](C)[C@H](OC)CN(C)C2=O	/	.	/	.	.
O=C(NC(=S)Nc1ccc2ncccc2c1)c1ccccc1	.	-21	.	.	.
Cc1ccc(NC(=O)c2cccnc2)cc1S(=O)(=O)N(C)C	.	.	.	/	/
COc1ccc(C2CC(c3cccs3)=NN2C(=O)CCl)cc1OC (stereo not given)	.	.	.	.	.
c1ccc(-c2nc3cccnc3nc2-c2ccccc2)cc1	.	-24	.	/	/
O=C(N/N=C/c1coc2ccccc2c1=O)c1ccccc1	.	.	.	.	.
CCCc1cn(CC[C@@H]2CC[C@H](NC(=O)Nc3ccccc3F)[C@H](CO)O2)nn1	/	.	/	.	.
COc1ccccc1C(=O)Nc1ccc2c(c1)C(=O)N(C)[C@@H]1CC[C@H](CC(=O)NCc3ccc(Cl)c(Cl)c3)O[C@@H]1CO2	/	.	/	.	.
Cc1ccc(-n2ncc3c(N4CCN(c5ccccc5)CC4)ncnc32)c(C)c1	.	.	.	.	/
COc1ccc(S(=O)(=O)Nc2ccc3c(c2)C(=O)N([C@@H](C)CO)C[C@H](C)[C@@H](CN(C)C)OCCCC[C@H](C)O3)cc1	/	.	/	.	91
O=C(Nc1ccccc1Cl)N1CCCN(c2nc(-c3ccccc3)ns2)CC1	.	.	.	.	.
CC1=C(C(=O)OCc2ccccc2)C(c2ccc(C#N)cc2)NC(=O)N1CCCC(=O)O (stereo not given)	.	-17	.	.	.
Cc1ccc(-c2nnc(Nc3ccc(C(=O)N(C)C)cc3)c3ccccc23)cc1S(=O)(=O)NC(C)(C)CO	.	.	.	/	/
CC(=O)n1cc(/C=N/NC(=O)c2ccccc2O)c2ccccc21	.	-25.4	.	.	.
COc1ccc(Cl)cc1NC(=O)CN1CCN(S(=O)(=O)N2CCOCC2)CC1	.	.	291.4	.	.
CN(C)S(=O)(=O)c1cccc(NC(=O)COC(=O)/C=C/c2ccc3c(c2)OCO3)c1	.	-27	.	.	.
COc1ccc(C#CC2=CC(=O)CC(C)(C)C2)cc1	/	.	/	.	.
Cc1cc(O)c(-c2cc(C(=O)Nc3cccnc3)[nH]n2)cc1C	.	.	.	.	.
O=C(NCc1cccnc1)C(=O)Nc1nc(C23CC4CC(CC(C4)C2)C3)cs1	.	-27	.	.	.
O=C1NCCC/C1=N/Nc1cc(F)ccc1F	.	/	.	.	.
CC(C)NC(=O)N(C)C[C@H]1Oc2ccc(NS(=O)(=O)c3cccs3)cc2C(=O)N([C@@H](C)CO)C[C@@H]1C	/	.	/	/	/
O=C(Nc1ccccc1)ON=C1c2ccccc2-c2ccccc21	.	-35	.	/	/
C[C@@H]1O[C@@H]1P(=O)(O)O	.	/	.	.	.
SMILES	CR mimetic SO	Ecoli rRNA inh	SUMO Mot1 rescue	PglD inh	Cneo AK release
c1ccc(CSc2nnc(Cc3ccccn3)o2)cc1	.	/	.	.	.
C[C@H]1CN([C@@H](C)CO)S(=O)(=O)c2ccc(-c3cccc(F)c3)cc2O[C@H]1CN(C)S(C)(=O)=O	/	.	/	.	.
CS(=O)(=O)N1[C@@H]2c3ccc(C4=CCCCC4)c(=O)n3C[C@@H]2[C@@H](CO)[C@@H]1C(=O)NCc1ccncc1	/	.	/	.	.
O=P(c1ccccc1)(c1ccccc1)c1ccc(O)cc1	.	.	348.9	.	.
CC(=O)N1[C@@H]2CN(S(=O)(=O)c3ccccc3F)c3ccccc3[C@@H]2[C@@H]1CO	/	.	/	.	92
O=C(NCc1ccccn1)C(=O)NCc1ccccn1	.	.	294.6	/	/
O=C(O)C[C@@H]1CC[C@@H]2[C@H](COC[C@H](O)CN2S(=O)(=O)c2ccc(F)cc2)O1	/	.	/	.	83
O=C1OCCC1Sc1nnc(-c2ccc3c(c2)OCO3)n1-c1ccccc1 (stereo not given)	.	.	339.6	.	.
O=C(O)c1cccc2c1C(=O)c1cc([N+](=O)[O-])cc([N+](=O)[O-])c1-2	/	.	/	.	.
Fc1cccc(COc2ccccc2C(=S)N2CCCC2)c1	.	-30	.	.	.
CC(C)c1nnc(NC(=O)CSc2nc3ccccc3[nH]2)s1	.	-28.2	.	.	.
CC(C)CCNc1c(-c2cccs2)nc2ccccn12	.	-25.6	.	/	/
C[C@H](CO)N1C[C@H](C)[C@H](CN(C)C(=O)c2ccccn2)Oc2ncc(-c3ccccc3)cc2C1=O	/	.	/	.	81
C[C@H]1CN(C)C(=O)c2cc(N)ccc2O[C@@H]1CN(C)C(=O)OC(C)(C)C	/	.	/	/	/
COc1ccccc1CNC(=O)C12CC3CC(CC(C3)C1)C2	62.2	.	.	.	.
CC(C)NC(=O)Nc1ccc2c(c1)CC(=O)N([C@H](C)CO)C[C@H](C)[C@H](CN(C)S(=O)(=O)c1ccc(Cl)cc1)O2	/	.	/	.	89
O=C(O)c1ccc(C=NNC(=O)c2cccc3ccccc23)cc1	/	.	/	/	/
CN1CCN(C(=O)CCN2C(=O)/C(=C\c3ccc(F)cc3)SC2=S)CC1	.	.	.	.	.
CC1(C)C(=O)Nc2ccccc2N1C(=O)CN1C(=O)NC(CCc2ccccc2)C1=O (stereo not given)	.	.	345.0	/	/
CO[C@@H]1CN(C)C(=O)c2ccc(NS(C)(=O)=O)cc2OC[C@@H](C)N(C(=O)C2CCOCC2)C[C@H]1C	/	.	/	18.3	.
O=C(C[C@H]1C[C@H]2c3cc(NC(=O)C4CCC4)ccc3O[C@H]2[C@@H](CO)O1)NCc1cccc(F)c1	/	.	/	.	94
Cc1cc(OCC(=O)O/N=C(\N)Cc2cccs2)ccc1Br	.	-24	.	.	.
C[C@H](CO)N1C[C@H](C)[C@H](CN(C)CC2CCCCC2)OCCCC[C@H](C)Oc2ccc(NS(=O)(=O)c3cn(C)cn3)cc2C1=O	/	.	/	.	.
CC(=O)Nc1ccc(/C=C/c2ccc3cccc([N+](=O)[O-])c3n2)cc1	.	-16	.	.	.

From PubChem
